ChEMBL document CHEMBL1949570, “Quinoline- and isoquinoline-sulfonamide derivatives of LCAP as potent CNS multi-receptor-5-HT1A/5-HT2A/5-HT7 and D2/D3/D4-agents: the synthesis and pharmacological evaluation” (Bioorg Med Chem, 2012)
Blank lines part the entries; values can stand above or below the compound they belong to. Calls of active or inactive are those of the source. The rule behind the calls is not given here.

Assays:
D(2) dopamine receptor = D(2) dopamine receptor (Rattus norvegicus, UniProt P61169); assay: Displacement of [3H]-spiperone from rat striatum dopamine D2 receptor by liquid scintillation counter
Sequence of D(2) dopamine receptor (P61169 whole entry): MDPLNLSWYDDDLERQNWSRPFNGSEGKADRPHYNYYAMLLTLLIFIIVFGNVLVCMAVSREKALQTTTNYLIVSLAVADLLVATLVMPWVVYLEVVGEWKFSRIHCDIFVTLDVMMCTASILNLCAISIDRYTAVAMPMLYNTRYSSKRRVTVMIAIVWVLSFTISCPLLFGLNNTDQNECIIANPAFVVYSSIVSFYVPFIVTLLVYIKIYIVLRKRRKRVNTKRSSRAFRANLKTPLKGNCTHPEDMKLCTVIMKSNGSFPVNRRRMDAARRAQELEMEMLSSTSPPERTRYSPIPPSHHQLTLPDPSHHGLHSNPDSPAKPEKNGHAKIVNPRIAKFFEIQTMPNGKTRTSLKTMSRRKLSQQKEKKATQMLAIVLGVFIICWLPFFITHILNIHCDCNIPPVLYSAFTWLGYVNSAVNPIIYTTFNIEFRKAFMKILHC
Procedure, shortened: (§1)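 Competition binding. 5-HT1A: rat hippocampus, [3H]-8-OH-DPAT. 5-HT2A: rat cortex, [3H]-ketanserin. D2: rat striatum, [3H]-spiperone. 5-HT6: human receptor stably in HEK293, [3H]-LSD. 5-HT7: human receptor stably in HEK293, [3H]-5-CT. Vacuum filtration on GF/B filters, ice-cold washes, scintillation counting.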

Mus musculus [1] = assay: Antidepressant activity in Swiss albino mouse assessed as reduction in immobility time at 20 mg/kg measured for 4 mins by forced swim test; format: functional
Procedure, shortened: (§2)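 Porsolt forced swim in male Swiss albino mice. Drugs ip (10 ml/kg; 1% Tween 80 suspension, imipramine in water) 30 min before. Cylinder 25 cm high, 10 cm diameter, 6 cm water at 23–25 °C, 6 min session; immobility scored over final 4 min. 5–10 mice/dose; one-way ANOVA with Bonferroni.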

[2] = target: 5-hydroxytryptamine receptor 2A (Rattus norvegicus, UniProt P14842); assay: Displacement of [3H]Ketanserin from rat cortex 5-HT2A receptor by liquid scintillation counter; procedure, shortened: as §1
Sequence of 5-hydroxytryptamine receptor 2A (P14842 whole entry): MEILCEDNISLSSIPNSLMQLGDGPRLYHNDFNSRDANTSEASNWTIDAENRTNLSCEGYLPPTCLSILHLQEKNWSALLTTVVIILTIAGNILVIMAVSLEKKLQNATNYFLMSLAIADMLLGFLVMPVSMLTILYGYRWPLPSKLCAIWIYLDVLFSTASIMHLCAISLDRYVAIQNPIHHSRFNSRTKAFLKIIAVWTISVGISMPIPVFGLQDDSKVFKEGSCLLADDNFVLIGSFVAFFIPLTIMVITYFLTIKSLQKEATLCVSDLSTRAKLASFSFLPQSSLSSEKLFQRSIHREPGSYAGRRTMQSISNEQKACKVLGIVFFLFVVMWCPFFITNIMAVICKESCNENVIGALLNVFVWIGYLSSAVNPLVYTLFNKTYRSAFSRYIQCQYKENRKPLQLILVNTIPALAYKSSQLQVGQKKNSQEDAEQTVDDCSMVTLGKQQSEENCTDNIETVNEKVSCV

[3] = target: D(3) dopamine receptor (Homo sapiens) (UniProt P35462); assay: Displacement of [3H]-methylspiperone from human cloned dopamine D3 receptor expressed in HEK293 cells at 10 '-6 M by liquid scintillation counter; format: cell-based
Sequence of D(3) dopamine receptor (Homo sapiens) (P35462 whole entry): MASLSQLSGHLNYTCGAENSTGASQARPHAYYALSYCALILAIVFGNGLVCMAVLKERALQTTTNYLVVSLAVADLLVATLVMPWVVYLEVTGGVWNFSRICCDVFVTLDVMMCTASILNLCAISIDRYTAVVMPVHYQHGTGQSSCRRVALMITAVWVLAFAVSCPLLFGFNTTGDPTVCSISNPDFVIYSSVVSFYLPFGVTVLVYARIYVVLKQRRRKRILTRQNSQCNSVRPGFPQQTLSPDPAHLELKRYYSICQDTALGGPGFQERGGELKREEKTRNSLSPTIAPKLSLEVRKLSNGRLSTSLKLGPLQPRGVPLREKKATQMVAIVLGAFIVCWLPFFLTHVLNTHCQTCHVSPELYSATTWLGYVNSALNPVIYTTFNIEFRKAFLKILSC

Mus musculus [4] = assay: […] activity in Swiss albino mouse assessed as inhibition of apomorphine-induced climbing behavior administered 10 mins before apomorphine challenge measured for 2 mins; format: functional
Procedure, shortened: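 Male Swiss albino mice; compounds ip in 1% Tween 80 suspension, 10 min before apomorphine 3 mg/kg. Climbing time (2–4 paws on bar wall) recorded for 2 min starting 20 min after apomorphine.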

[5] = target: D(3) dopamine receptor (Homo sapiens) (UniProt P35462); assay: Displacement of [3H]-methylspiperone from human cloned dopamine D3 receptor expressed in HEK293 cells at 10 '-7 M by liquid scintillation counter; format: cell-based
Mus musculus [6] = assay: […] activity in ip dosed Swiss albino mouse assessed as inhibition of DOI-induced head twitches administered 20 mins before DOI challenge measured for 20 mins; format: functional; settings: for ED50: read-out: ID50 (the source's name)
Rattus norvegicus [7] = assay: Anxiolytic activity in Wistar rat assessed as increase in time spent in open arms at 2.5 mg/kg after 5 mins by plus-maze test (reference value: 7.9 +/- 1.4 %); format: functional
[8] = target: T1, D(4) dopamine receptor (Homo sapiens) (UniProt P21917); assay: Displacement of [3H]-methylspiperone from human cloned dopamine D4 receptor expressed in HEK293 cells at 10 '-6 M by liquid scintillation counter; format: cell-based
T1 sequence (whole entry): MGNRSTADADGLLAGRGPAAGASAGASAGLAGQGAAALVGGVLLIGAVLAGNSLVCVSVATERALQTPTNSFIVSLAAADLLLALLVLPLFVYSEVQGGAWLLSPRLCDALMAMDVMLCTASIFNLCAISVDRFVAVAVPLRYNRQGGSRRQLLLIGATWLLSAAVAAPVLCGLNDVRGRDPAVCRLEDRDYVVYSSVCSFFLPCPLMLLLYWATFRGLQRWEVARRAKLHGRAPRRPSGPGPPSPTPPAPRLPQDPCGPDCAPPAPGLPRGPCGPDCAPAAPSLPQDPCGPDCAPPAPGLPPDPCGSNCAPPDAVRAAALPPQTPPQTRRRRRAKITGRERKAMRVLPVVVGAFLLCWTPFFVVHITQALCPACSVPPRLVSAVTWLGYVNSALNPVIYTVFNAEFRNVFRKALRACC

Mus musculus [9] = assay: Antidepressant activity in Swiss albino mouse assessed as reduction in immobility time at 10 mg/kg measured for 4 mins by forced swim test; format: functional; procedure, shortened: as §2
Rattus norvegicus [10] = assay: Anxiolytic activity in Wistar rat assessed as increase in total distance at 2.5 mg/kg for 5 mins by general locomotor activity test; format: functional, organism-based; set-up: dose 2.5 mg/kg
Mus musculus [11] = assay: Antipsychotic activity in CD1 mouse assessed as reduction in spontaneous locomotor activity measuring number of crossings at 10 to 30 mg/kg every 5 mins for 1 hr; format: functional, organism-based
Procedure, shortened: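 Male CD-1 mice; compound or reference ip 30 min before test plus vehicle. After 30 min habituation in individual cages, crossings counted over 1 h, recorded every 5 min; mean ± SEM; one-way ANOVA, Bonferroni.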

[12] = target: T2, 5-hydroxytryptamine receptor 1A (Rattus norvegicus, UniProt P19327); assay: Displacement of [3H]8-OH-DPAT from rat hippocampus 5-HT1A receptor by liquid scintillation counter; format: tissue-based; procedure, shortened: as §1
T2 sequence (P19327 whole entry): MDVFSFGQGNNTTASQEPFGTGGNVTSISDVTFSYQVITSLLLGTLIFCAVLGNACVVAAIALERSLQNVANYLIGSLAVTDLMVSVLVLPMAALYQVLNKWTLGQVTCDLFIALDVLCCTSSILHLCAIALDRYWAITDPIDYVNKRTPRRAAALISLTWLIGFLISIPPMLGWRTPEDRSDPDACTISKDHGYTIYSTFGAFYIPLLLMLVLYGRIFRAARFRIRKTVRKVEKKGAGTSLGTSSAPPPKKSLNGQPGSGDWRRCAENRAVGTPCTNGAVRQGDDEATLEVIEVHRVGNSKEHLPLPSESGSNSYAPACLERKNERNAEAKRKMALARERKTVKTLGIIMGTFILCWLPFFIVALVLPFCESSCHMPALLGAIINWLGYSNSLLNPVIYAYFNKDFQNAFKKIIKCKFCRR

Rattus norvegicus [13] = assay: Anxiolytic activity in Wistar rat assessed as increase in time spent in open arms at 5 mg/kg after 5 mins by plus-maze test (reference value: 7.9 +/- 1.4 %); format: functional
Mus musculus [14] = assay: Antipsychotic activity in CD1 mouse assessed as inhibition of MK-801-induced hyperactivity measuring number of crossings at 5 to 30 mg/kg measured every 5 mins for 1 hr; format: functional, organism-based
Procedure, shortened: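 Male CD-1 mice; test compound ip 30 min before, MK-801 0.2 mg/kg (in water) ip 15 min before testing. After 30 min habituation, crossings counted for 60 min, recorded every 5 min. 5–10 mice/group; mean ± SEM; one-way ANOVA, Bonferroni versus vehicle + MK-801.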

[15] = target: T3, 5-hydroxytryptamine receptor 7 (Homo sapiens, UniProt P34969); assay: Displacement of [3H]5-CT form human cloned 5HT7 receptor expressed in human HEK293 cells by liquid scintillation counter; format: cell-based; procedure, shortened: as §1
T3 sequence (P34969 whole entry): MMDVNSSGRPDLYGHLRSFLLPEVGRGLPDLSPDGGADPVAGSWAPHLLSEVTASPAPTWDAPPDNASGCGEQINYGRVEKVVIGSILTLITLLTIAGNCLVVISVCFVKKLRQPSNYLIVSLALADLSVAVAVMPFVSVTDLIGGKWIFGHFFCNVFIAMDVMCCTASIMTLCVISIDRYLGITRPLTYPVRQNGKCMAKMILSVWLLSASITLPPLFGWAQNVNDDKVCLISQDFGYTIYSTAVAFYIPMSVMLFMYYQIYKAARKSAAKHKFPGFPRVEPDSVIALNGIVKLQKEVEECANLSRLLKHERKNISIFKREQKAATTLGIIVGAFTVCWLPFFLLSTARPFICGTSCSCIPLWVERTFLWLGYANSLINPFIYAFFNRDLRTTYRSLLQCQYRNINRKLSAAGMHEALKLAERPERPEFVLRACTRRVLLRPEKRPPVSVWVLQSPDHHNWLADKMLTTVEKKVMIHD

[16] = target: T3, 5-hydroxytryptamine receptor 7; assay: Antagonist activity at human cloned 5HT7 receptor expressed in human CHO cells assessed as adenylate cyclase activity by cAMP accumulation assay; format: functional, cell-based
Procedure, shortened: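 CHO cells stably expressing human 5-HT7 receptor; intracellular cAMP (adenylate cyclase) measured, expressed as % of maximal effect of 300 nM serotonin. Compounds tested at 5 concentrations spanning 10^-4–10^-9 in antagonist mode. KB from IC50 by modified Cheng–Prusoff, KB = IC50/(1+A/EC50A), A = reference agonist concentration.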

[17] = target: T1, D(4) dopamine receptor (Homo sapiens); assay: Displacement of [3H]-methylspiperone from human cloned dopamine D4 receptor expressed in HEK293 cells at 10 '-7 M by liquid scintillation counter; format: cell-based
Rattus norvegicus [18] = assay: Anxiolytic activity in Wistar rat assessed as increase in Y ambulations at 2.5 mg/kg for 5 mins by general locomotor activity test; format: functional, organism-based; set-up: dose 2.5 mg/kg
[19] = Selectivity ratio of compound Ki for rat hippocampus 5-HT1A receptor to human 5HT7 receptor; format: tissue-based
Procedure, shortened: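 Ratio of Ki values from competition binding: rat hippocampus 5-HT1A with [3H]-8-OH-DPAT versus human 5-HT7 in HEK293 with [3H]-5-CT; Ki by Cheng–Prusoff from 7–9 concentrations in triplicate.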

[20] = target: 5-hydroxytryptamine receptor 6 (Homo sapiens, UniProt P50406); assay: Displacement of [3H]-LSD from human full length cloned 5HT6 receptor expressed in human HEK293 cells by liquid scintillation counter; format: cell-based; procedure, shortened: as §1
Sequence of 5-hydroxytryptamine receptor 6 (P50406 whole entry): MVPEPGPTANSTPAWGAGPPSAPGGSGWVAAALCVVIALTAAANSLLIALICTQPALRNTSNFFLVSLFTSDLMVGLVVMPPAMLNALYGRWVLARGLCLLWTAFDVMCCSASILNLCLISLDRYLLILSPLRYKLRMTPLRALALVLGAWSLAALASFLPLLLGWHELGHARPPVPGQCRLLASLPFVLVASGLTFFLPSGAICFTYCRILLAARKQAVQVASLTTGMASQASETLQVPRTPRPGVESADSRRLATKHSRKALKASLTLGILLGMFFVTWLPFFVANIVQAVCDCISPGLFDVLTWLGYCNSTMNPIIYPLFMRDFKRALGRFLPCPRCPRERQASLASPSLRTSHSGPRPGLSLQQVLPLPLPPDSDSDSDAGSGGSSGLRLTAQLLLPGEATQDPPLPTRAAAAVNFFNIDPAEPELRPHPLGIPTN

Rattus norvegicus [21] = assay: Anxiolytic activity in Wistar rat assessed as increase in time spent in open arms at 10 mg/kg after 5 mins by plus-maze test (reference value: 7.9 +/- 1.4 %); format: functional
Rattus norvegicus [22] = assay: Anxiolytic activity in Wistar rat assessed as increase in open arm entries at 5 mg/kg after 5 mins by plus-maze test (reference value: 23.1 +/- […]); format: functional
Rattus norvegicus [23] = assay: Anxiolytic activity in Wistar rat assessed as increase in open arm entries at 2.5 mg/kg after 5 mins by plus-maze test (reference value: 23.1 +/- […]); format: functional
Rattus norvegicus [24] = assay: Anxiolytic activity in Wistar rat assessed as increase in open arm entries at 10 mg/kg after 5 mins by plus-maze test (reference value: 23.1 +/- […]); format: functional
Mus musculus [25] = assay: Antidepressant activity in Swiss albino mouse assessed as reduction in immobility time at 5 to 20 mg/kg measured for 4 mins by forced swim test; format: functional; set-up: scale not given: the % may be the effect or the level left; settings: dose mg/kg 5-20; procedure, shortened: as §2
Mus musculus [26] = assay: Antidepressant activity in mouse assessed as spontaneous locomotor activity 5 to 20 mg/kg; format: functional, organism-based
Procedure, shortened: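 Swiss albino mice given the forced swim doses ip 30 min before; placed individually in cages and channel crossings counted from 2 to 6 min with a multichannel activity monitor, matching the swim test observation period.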

Ki (D(2) dopamine receptor): 60 nM
Ki [2]: 59 nM
inhibition [3]: 93%
inhibition [5]: 67%
inhibition [8]: 98%
Ki [12]: 3210 nM
Ki [15]: 47 nM
Kb [16]: 90 nM
inhibition [17]: 70%
Ratio Ki [19]: 68
Ki [20]: 16700 nM
SMILES: Cl.O=S(=O)(c1cncc2ccccc12)N1CCC(CCN2CCN(c3ccc(Cl)cc3)CC2)CC1
Activity (Mus musculus [1]): Active
inhibition (Mus musculus [4]): Dose-dependent effect
ED50 (Mus musculus [4]; read-out: ID50 (the source's name)): 25.5 mg/kg
inhibition (Mus musculus [6]): Dose-dependent effect
ED50 (Mus musculus [6]): 20.3 mg/kg
Activity (Rattus norvegicus [7]): 25%
Activity (Mus musculus [9]): Active
Activity (Rattus norvegicus [10]): Active
Activity (Mus musculus [11]): inactive
Activity (Rattus norvegicus [13]): 19.4%
inhibition (Mus musculus [14]): Active
Activity (Rattus norvegicus [18]): Active
Activity (Rattus norvegicus [21]): 29.3%
Activity (Rattus norvegicus [22]): 32.9%
Activity (Rattus norvegicus [23]): 36.4%
Activity (Rattus norvegicus [24]): 40.3%

Ki [2]: 56 nM
Ki [12]: 208 nM
Ki [15]: 88 nM
Ki [20]: 155 nM
SMILES: Cl.O=S(=O)(NCCCCN1CCN(c2cccc(Cl)c2)CC1)c1cnc2ccc(Cl)cc2c1
Activity (Mus musculus [25]): 44%
inhibition (Mus musculus [6]): Dose-dependent effect
ED50 (Mus musculus [6]): 4.75 mg/kg
Activity (Mus musculus [26]): inactive
